Assay results taken from ChEMBL document CHEMBL1132183 (J Med Chem, 1999).

Columns and labels:
[1] = molecular target: T1, Alpha-1D adrenergic receptor (Homo sapiens, UniProt P25100); experiment: Displacement of [3H]prazosin from human cloned Alpha-1D adrenergic receptor
T1 sequence (P25100 whole entry): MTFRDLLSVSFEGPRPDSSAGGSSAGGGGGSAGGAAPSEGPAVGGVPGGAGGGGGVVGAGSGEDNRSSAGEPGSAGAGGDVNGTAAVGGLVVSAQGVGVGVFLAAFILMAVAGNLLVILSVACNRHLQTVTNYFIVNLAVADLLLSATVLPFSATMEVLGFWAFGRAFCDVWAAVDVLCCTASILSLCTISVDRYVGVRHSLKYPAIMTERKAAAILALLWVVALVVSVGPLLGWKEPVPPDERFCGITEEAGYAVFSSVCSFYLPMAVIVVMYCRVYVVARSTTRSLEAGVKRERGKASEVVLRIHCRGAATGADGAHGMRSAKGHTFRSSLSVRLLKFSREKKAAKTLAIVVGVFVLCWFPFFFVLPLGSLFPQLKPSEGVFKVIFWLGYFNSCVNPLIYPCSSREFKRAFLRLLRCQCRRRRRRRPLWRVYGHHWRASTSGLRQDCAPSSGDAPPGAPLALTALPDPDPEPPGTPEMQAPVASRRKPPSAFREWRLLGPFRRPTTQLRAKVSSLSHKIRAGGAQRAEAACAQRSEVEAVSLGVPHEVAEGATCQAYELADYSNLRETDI
How it was run: (§1)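 CHO cells stably transfected with each human α1 subtype; 30 μg membrane protein in 50 mM Tris-HCl pH 7.4 with 0.1–0.4 nM [3H]prazosin, 30 min at 25 °C. Competitors 1 pM–10 μM. Nonspecific binding defined with 10 μM phentolamine. Filtration, scintillation counting. Ki by Cheng–Prusoff; 2–3 experiments in triplicate.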

D(2) dopamine receptor = D(2) dopamine receptor (Rattus norvegicus, UniProt P61169); experiment: Displacement of [3H]spiperone from rat brain Dopamine receptor D2
Chain of D(2) dopamine receptor (P61169 whole entry): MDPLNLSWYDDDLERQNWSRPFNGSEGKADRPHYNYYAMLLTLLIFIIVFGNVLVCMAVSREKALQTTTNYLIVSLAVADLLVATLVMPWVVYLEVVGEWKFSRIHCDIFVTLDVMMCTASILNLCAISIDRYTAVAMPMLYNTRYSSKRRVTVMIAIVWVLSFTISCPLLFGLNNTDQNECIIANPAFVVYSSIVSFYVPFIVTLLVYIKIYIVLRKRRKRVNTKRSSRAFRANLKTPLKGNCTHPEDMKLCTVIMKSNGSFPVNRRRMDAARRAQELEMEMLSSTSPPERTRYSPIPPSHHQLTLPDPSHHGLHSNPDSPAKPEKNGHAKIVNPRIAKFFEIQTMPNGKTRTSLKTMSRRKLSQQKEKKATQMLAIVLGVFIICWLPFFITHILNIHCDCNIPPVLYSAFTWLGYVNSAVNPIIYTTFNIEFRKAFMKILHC
How it was run: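 Striata from male Sprague–Dawley rats homogenized in Tris-HCl pH 7.4. Buffer held 10 μM pargiline, 0.1% ascorbic acid, 120 mM NaCl, 5 mM KCl, 2 mM CaCl2, 1 mM MgCl2. Incubated with 0.2–0.6 nM [3H]spiperone for 15 min at 37 °C. Nonspecific binding defined with 1 μM (+)-butaclamol. Filtration, scintillation counting. Ki by Cheng–Prusoff.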

[2] = molecular target: T2, Alpha-1A adrenergic receptor (Homo sapiens, UniProt P35348); experiment: Displacement of [3H]prazosin from human cloned Alpha-1A adrenergic receptor; how it was run: as §1
T2 sequence (P35348 whole entry): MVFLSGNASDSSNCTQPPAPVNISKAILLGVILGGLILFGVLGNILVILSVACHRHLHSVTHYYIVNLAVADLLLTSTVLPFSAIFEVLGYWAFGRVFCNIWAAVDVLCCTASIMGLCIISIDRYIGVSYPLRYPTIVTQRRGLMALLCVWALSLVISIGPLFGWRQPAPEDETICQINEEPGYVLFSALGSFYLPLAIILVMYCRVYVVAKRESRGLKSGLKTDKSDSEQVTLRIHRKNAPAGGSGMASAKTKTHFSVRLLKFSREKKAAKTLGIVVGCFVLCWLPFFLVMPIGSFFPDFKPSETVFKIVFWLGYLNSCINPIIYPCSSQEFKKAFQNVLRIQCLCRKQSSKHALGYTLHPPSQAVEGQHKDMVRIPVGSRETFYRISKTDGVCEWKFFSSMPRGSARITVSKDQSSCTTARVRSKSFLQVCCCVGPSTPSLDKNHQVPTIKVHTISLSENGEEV

[3] = molecular target: T3, 5-hydroxytryptamine receptor 1A (Homo sapiens, UniProt P08908); experiment: Displacement of [3H]8-hydroxy-2-(di-n-propylamino)tetralin from human 5-hydroxytryptamine 1A receptor
T3 sequence (P08908 whole entry): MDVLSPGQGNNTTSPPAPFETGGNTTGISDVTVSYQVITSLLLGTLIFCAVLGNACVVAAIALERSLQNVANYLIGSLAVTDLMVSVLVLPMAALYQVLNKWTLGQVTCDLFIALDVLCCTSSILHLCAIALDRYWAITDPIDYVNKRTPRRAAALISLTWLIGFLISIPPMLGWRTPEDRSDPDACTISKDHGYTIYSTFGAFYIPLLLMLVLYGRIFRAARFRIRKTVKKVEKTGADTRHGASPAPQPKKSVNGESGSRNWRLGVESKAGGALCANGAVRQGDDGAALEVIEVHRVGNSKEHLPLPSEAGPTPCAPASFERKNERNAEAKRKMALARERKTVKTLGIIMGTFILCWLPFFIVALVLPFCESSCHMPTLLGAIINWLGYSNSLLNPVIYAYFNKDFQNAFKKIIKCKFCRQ
How it was run: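 Membranes of HeLa cells stably transfected with human 5-HT1A (genomic clone G-21), in 50 mM Tris-HCl pH 7.4, 2.5 mM MgCl2, 10 μM pargiline. […] Nonspecific binding defined with 10 μM 5-HT. Filtration, scintillation counting. Ki by Cheng–Prusoff; 2–3 experiments in triplicate.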

[4] = molecular target: T4, Alpha-1B adrenergic receptor (Rattus norvegicus) (UniProt P15823); experiment: Antagonism of Alpha-1B adrenergic receptor subtype (-)-phenylephrine-induced contraction of rat spleen; assay type: functional, tissue-based
T4 sequence (whole entry): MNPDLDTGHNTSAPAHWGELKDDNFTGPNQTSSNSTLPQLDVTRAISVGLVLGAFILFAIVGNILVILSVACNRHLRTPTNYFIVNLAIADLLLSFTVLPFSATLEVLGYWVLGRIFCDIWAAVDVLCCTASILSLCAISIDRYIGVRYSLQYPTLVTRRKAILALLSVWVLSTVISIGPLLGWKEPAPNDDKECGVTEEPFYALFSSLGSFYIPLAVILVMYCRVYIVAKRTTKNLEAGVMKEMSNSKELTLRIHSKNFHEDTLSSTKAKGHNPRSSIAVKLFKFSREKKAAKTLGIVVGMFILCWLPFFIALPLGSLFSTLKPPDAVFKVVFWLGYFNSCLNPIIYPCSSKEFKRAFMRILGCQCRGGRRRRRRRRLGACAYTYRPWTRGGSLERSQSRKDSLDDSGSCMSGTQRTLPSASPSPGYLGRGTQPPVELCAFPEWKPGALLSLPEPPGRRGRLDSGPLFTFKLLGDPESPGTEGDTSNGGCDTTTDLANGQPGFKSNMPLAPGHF
How it was run: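 Rat spleen, isometric cumulative (–)-phenylephrine curves at 30-min intervals; first discarded, second taken as control. Antagonist was equilibrated 30 min before the next curve.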

SMILES	Ki [1] [nM]	Ki (D(2) dopamine receptor) [nM]	Ki [2] [nM]	Ki [3] [nM]	pKb [4]
O[C@H]1[C@@H](NC[C@H]2COc3ccccc3O2)CC[C@@H]1Oc1ccccc1	200	2400	389	0.832	5.79
O[C@H]1[C@@H](NC[C@@H]2COc3ccccc3O2)CC[C@@H]1Oc1ccccc1	933	1120	955	3.72	5.44
O[C@@H]1[C@H](NC[C@H]2COc3ccccc3O2)CC[C@H]1Oc1ccccc1		2400	36.3	5.5	7.13
O[C@@H]1[C@H](NC[C@@H]2COc3ccccc3O2)CC[C@H]1Oc1ccccc1	16.2	6170	77.6	22.4	6.83
